Measured values from different studies.
Each line is one published result; the experiments were not run side by side.
Target: Mitogen-activated protein kinase kinase kinase 20 (MAP3K20, Homo sapiens, UniProt Q9NYL2)

SMILES | test | conditions | quantity | value
Cn1c2c(c3ccc(Cl)c(Cl)c31)C(C#N)C1(CCOCC1)NC2=O (centres unmarked) | thermal stability, DSF | 10 µM | ΔTm | 0.1 °C
Cc1c(C(=O)O)cc(-c2ccc(C3CCNCC3)cc2)c2ccc(-c3ccc(C(F)(F)F)cc3)cc12 | binding, competition with immobilised ligand | 1 µM | remaining binding | 100%
Nc1ncnc2occ(-c3ccc(NC(=O)Nc4cc(C(F)(F)F)ccc4F)cc3)c12 | cell-free assay, inhibitor | 20 µM | remaining signal | 0.15%
CC(C)(C)c1nc(-c2cccc(NS(=O)(=O)c3c(F)cccc3F)c2F)c(-c2ccnc(N)n2)s1 | enzyme activity, inhibitor, radiometric | 1 µM | remaining activity | 101%
O=C1NC(=O)c2cc(Nc3ccc(F)cc3)c(Nc3ccc(F)cc3)cc21 | cell-free assay | 0.5 µM | remaining signal | 94.5%
Nc1ncnc2c1ncn2[C@@H]1O[C@H](COP(=O)(O)OP(=O)(O)OP(=O)(O)O)[C@@H](O)[C@H]1O | enzyme activity, substrate, mass spectrometry |  | Km | 140 µM
CC1=C(C#N)C(c2ccc3c(c2)c(NC(=O)c2ccccc2C)nn3C)C(C#N)=C(C)N1 | cell-free assay, competition with immobilised ligand | 1 µM | remaining binding | 100%
Cn1c2c(c3ccccc31)C(C#N)C(C)(C)NC2=O (centres unmarked) | thermal stability, DSF | 10 µM | ΔTm | -0.3 °C
COc1cc2nccc(Oc3ccc(NC(=O)c4c5n(n(-c6ccc(F)cc6)c4=O)CCCC5)cc3)c2cc1OC | enzyme activity, inhibitor | 0.1 µM | inhibition | -4%
CC1(C)NC(=O)c2[nH]c3c(Cl)c(Cl)ccc3c2C1C#N (centres unmarked) | thermal stability, DSF | 10 µM | ΔTm | 0.6 °C
CNC(=O)c1cc(Oc2ccc(NC(=O)Nc3ccc(Cl)c(C(F)(F)F)c3)cc2)ccn1 | cell-free assay | 0.5 µM | remaining signal | 16.7%
CN(c1ccnc(CNc2nc(Nc3ccc4c(c3)CC(=O)N4)ncc2C(F)(F)F)n1)S(C)(=O)=O | cell-free assay, competition with immobilised ligand | 1 µM | remaining binding | 100%
CCCCNc1ncc2c(-c3ccc(F)cc3)nn(C[C@H]3CC[C@H](N)CC3)c2n1 | target engagement in cells, inhibitor, chemoproteomics | 20 mM | inhibition | 35.9%
CCC1(CC)NC(=O)c2c(c3ccc(Cl)c(Cl)c3n2C)C1C#N (centres unmarked) | thermal stability, DSF | 10 µM | ΔTm | 0 °C
CN1CC(Oc2cnc(C#N)cc2-c2ccn3nc(NC(=O)C4CC4)cc3c2)C1 | enzyme activity, inhibitor | 1 µM | inhibition | 12%
N#CC1c2c([nH]c3c(Cl)c(Cl)ccc23)C(=O)NC12CCCCC2 (racemic) | thermal stability, DSF | 10 µM | ΔTm | -0.3 °C
CSc1cccnc1N1CCN(Cc2nc3ccccc3[nH]2)CC1 | cell-free assay, competition with immobilised ligand | 1 µM | remaining binding | 100%
COc1cccc2c(NCc3ccccc3)nc(-n3c(N)nc4ccccc43)nc12 | target engagement in cells, inhibitor, chemoproteomics | 20 mM | inhibition | -3.3%
CNC(=O)c1ccc(Nc2ncc(C(F)(F)F)c(NCc3nccnc3N(C)S(C)(=O)=O)n2)cc1 | cell-free assay, competition with immobilised ligand | 0.1 µM | remaining binding | 100%
Cc1sc(C(=O)NC2COC2)cc1-n1cc(NC(=O)Nc2c(F)cccc2Cl)cn1 | enzyme activity, inhibitor | 10 µM | remaining activity | 89.9%
O=C(NC[C@@H]1[C@H]2CN(C(=O)OCc3cc(C(F)(F)F)cc(C(F)(F)F)c3)C[C@@H]12)c1ccc2[nH]nnc2c1 | cell-free assay, competition with immobilised ligand | 1 µM | remaining binding | 86%
O=C(Nc1cnn(-c2csc(C(=O)NC3COC3)c2)c1)Nc1ccccc1Cl | enzyme activity, inhibitor | 5 µM | remaining activity | 101%
Cn1c2c(Cl)c(Cl)ccc2c2cc(N)[nH]c(=O)c21 | thermal stability, DSF | 10 µM | ΔTm | 0.6 °C
COc1cc2ncnc(Nc3ccc(F)c(Cl)c3)c2cc1OCCCN1CCOCC1 | cell-free assay | 0.5 µM | remaining signal | 96.2%
Nc1c(C(=O)NCc2ccc(C(=O)NCCCC3CCCCC3)cc2)cnn1-c1ccccc1 | binding, competition with immobilised ligand | 1 µM | remaining binding | 42%
c1nc2c(Nc3ccc4c(c3)OCCO4)nc(Nc3ccc4c(c3)OCCO4)nc2[nH]1 | enzyme activity, inhibitor | 10 µM | activity vs control | 76%
